Laboratory results from ChEMBL document CHEMBL2390941 (Bioorg Med Chem Lett, 2013).
≈ marks a conversion by molar mass, not a printed value. Calls of active or inactive are those of the source. The rule behind the calls is not given here.

How the values were obtained:
[1] = test system: Plasmodium falciparum; test: Antiplasmodial activity against blood stage of drug-resistant Plasmodium falciparum TM91C235; assay type: functional
How it was run: (§1)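 Blood-stage parasites tested in a dose-response growth inhibition assay; values reported in ng/ml.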

[2] = test system: Plasmodium falciparum; test: Antiplasmodial activity against blood stage of drug-sensitive Plasmodium falciparum D6; assay type: functional; how it was run: as §1
[3] = target: T1, Enoyl-acyl carrier reductase (Toxoplasma gondii, UniProt Q6UCJ9); test: Inhibition of Toxoplasma gondii enoyl acyl-carrier protein reductase
T1 sequence (Q6UCJ9 whole entry): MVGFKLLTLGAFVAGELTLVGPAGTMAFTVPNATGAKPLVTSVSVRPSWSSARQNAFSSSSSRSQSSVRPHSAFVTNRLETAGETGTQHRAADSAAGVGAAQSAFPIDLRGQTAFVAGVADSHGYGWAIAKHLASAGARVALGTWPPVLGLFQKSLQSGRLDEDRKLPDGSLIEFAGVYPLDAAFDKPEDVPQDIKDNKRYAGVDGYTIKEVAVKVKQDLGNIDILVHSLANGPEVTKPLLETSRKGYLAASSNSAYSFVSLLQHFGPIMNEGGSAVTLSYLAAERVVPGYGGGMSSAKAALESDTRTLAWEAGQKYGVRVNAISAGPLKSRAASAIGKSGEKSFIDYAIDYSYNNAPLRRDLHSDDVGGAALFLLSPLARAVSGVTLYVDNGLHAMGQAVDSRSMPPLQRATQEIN

[4] = target: T2, Enoyl-acyl carrier reductase (Toxoplasma gondii) (UniProt Q6UCJ9); test: Inhibition of Toxoplasma gondii enoyl acyl-carrier protein reductase at 1 uM
T2 sequence (whole entry): T1 sequence (Q6UCJ9 whole entry)

[5] = test system: HFF; test: Cytotoxicity against HFF after 72 hrs by WST-1 assay; assay type: cell-based; conditions: human
How it was run: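 Uninfected human foreskin fibroblast host cells were incubated with compounds for 72 h. Viability was then assessed by WST-1 staining. The effect of DMSO levels in the culture medium was assessed alongside.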

[6] = test system: Toxoplasma gondii; test: Antiparasitic activity against tachyzoite of Toxoplasma gondii RH expressing yellow fluorescent protein infected in human foreskin fibroblasts after 72 hrs by bacterial beta-galactosidase reporter gene assay; assay type: functional
[7] = test system: Toxoplasma gondii; test: Antiparasitic activity against tachyzoite of Toxoplasma gondii RH expressing yellow fluorescent protein infected in human foreskin fibroblasts after 72 hrs by fluorescence assay

| SMILES | Activity [1] | Activity [2] | IC50 [3] [µM] | inhibition [4] [%] | Activity [5] [µM] | MIC50 [6] [µM] | MIC50 [7] [µM] |
| --- | --- | --- | --- | --- | --- | --- | --- |
| CCCc1cc(-c2ccc(Oc3ccc(C#N)cc3O)c(Cl)c2)no1 | inactive | > 2440 ng/mL | 0.029 | 94 | > 10 | 4 (≈ 1.42 µg/mL) | – |
| Cc1cc(C(=O)NCc2ccc(Oc3ccc(Cl)cc3Cl)c(O)c2)no1 | – | – | 0.019 | – | – | – | – |
| N#Cc1ccc(Oc2ccc(-c3cc(CCO)on3)cc2Cl)c(O)c1 | – | >10000 ng/mL | 0.034 | 94 | > 10 | 8 (≈ 2.85 µg/mL) | – |
| Oc1cc(Cl)ccc1Oc1ccc(Cl)cc1Cl [TRICLOSAN] | inactive | inactive | – | 98 | > 10 | – | 5 (≈ 1.45 µg/mL) |
| CCCc1cc(-c2ccc(Oc3ccc(CNC(=O)c4cc(C)on4)cc3O)c(Cl)c2)no1 | – | >10000 ng/mL | 0.137 | 89 | > 10 | – | 4 (≈ 1.87 µg/mL) |
